Source: ChEMBL document CHEMBL1136055, “3-Heteroaryl-2-pyridones: benzodiazepine site ligands with functional delectivity for alpha 2/alpha 3-subtypes of human GABA(A) receptor-ion channels” (J Med Chem, 2002)
pKi: −log10 of the molar value.

How the values were obtained:
[1] = molecular target: T1, GABA-A receptor; alpha-1/beta-3/gamma-2 (Homo sapiens, UniProt P14867+P18507+P28472); test: Inhibition of [3H]Ro-151788 binding to human GABA A receptor (alpha-1-beta-3-gamma-2) stably expressed in L(tk-) cells.; format: cell-based
T1 sequence (P14867 whole entry): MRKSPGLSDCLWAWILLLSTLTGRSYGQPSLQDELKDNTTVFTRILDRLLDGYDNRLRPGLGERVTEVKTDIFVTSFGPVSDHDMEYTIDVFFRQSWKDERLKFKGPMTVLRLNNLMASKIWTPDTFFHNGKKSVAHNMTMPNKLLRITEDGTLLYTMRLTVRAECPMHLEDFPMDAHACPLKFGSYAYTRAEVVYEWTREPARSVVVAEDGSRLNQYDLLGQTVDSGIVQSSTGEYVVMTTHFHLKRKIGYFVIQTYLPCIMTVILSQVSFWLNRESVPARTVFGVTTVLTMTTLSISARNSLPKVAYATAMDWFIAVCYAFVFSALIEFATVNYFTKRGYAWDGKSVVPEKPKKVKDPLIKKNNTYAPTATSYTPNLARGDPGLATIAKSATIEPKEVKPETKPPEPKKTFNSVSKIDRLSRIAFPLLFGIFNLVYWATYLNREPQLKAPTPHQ
T1 sequence (P18507 whole entry): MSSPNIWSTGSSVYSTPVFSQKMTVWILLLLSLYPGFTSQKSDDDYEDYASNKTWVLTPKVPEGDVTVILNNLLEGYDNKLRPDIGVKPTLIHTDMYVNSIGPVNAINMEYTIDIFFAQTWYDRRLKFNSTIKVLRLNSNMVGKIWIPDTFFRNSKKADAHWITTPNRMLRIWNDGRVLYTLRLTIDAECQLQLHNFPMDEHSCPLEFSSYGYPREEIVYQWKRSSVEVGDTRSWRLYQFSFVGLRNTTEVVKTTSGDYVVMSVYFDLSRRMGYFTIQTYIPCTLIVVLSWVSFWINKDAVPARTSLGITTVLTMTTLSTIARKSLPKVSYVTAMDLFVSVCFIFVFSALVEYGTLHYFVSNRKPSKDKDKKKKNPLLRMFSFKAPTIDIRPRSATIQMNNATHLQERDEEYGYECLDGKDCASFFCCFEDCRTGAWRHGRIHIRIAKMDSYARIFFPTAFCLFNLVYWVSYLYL
T1 sequence (P28472 whole entry): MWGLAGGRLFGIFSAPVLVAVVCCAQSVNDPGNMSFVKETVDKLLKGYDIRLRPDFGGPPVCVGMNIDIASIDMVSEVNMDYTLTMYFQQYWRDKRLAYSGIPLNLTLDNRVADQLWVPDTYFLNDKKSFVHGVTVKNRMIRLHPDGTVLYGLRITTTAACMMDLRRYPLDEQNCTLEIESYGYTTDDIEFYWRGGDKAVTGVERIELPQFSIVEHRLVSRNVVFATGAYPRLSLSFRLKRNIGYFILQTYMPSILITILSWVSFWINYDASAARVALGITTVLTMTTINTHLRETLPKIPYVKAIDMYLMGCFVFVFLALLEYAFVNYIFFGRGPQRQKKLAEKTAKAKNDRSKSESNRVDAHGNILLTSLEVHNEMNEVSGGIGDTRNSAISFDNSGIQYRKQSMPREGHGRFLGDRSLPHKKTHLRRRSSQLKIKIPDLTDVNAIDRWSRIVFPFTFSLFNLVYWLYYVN

[2] = molecular target: GABA-A receptor; alpha-3/beta-3/gamma-2 (Homo sapiens) (UniProt P18507+P28472+P34903); test: Modulatory effect on coapplication with GABA at human Gamma-aminobutyric acid A receptor alpha-3-beta-3-gamma-2 in Xenopus oocytes.; format: cell-based; conditions: Oocyte
How it was run: (§1)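 Two-electrode voltage clamp of Xenopus oocytes transiently expressing human α1, α2 or α3 β3γ2S receptors. Test compound is co-applied with GABA at its EC20 (GABA range 4-30 µM). Result is the % change in GABA current, mean (SEM), n = 3-7, at the stated test compound concentration (µM).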

[3] = molecular target: GABA-A receptor; alpha-1/beta-3/gamma-2 (Homo sapiens) (UniProt P14867+P18507+P28472); test: Modulatory effect on coapplication with GABA at human Gamma-aminobutyric acid A receptor alpha-1-beta-3-gamma-2 in Xenopus oocyte.; how it was run: as §1
[4] = molecular target: GABA-A receptor; alpha-2/beta-3/gamma-2 (Homo sapiens) (UniProt P18507+P28472+P47869); test: Modulatory effect on coapplication with GABA at human Gamma-aminobutyric acid A receptor alpha-2-beta-3-gamma-2 expressed inXenopus oocytes; format: cell-based; conditions: Oocyte; how it was run: as §1
[5] = molecular target: T2, GABA-A receptor; alpha-2/beta-3/gamma-2 (Homo sapiens, UniProt P18507+P28472+P47869); test: Displacement of [3H]Ro-151788 from human Gamma-aminobutyric acid A receptor alpha-2-beta-3-gamma-2 stably expressed in L(tk-) cells; format: cell-based
T2 sequence (P18507 whole entry): T1 sequence (P18507 whole entry)
T2 sequence (P28472 whole entry): T1 sequence (P28472 whole entry)
T2 sequence (P47869 whole entry): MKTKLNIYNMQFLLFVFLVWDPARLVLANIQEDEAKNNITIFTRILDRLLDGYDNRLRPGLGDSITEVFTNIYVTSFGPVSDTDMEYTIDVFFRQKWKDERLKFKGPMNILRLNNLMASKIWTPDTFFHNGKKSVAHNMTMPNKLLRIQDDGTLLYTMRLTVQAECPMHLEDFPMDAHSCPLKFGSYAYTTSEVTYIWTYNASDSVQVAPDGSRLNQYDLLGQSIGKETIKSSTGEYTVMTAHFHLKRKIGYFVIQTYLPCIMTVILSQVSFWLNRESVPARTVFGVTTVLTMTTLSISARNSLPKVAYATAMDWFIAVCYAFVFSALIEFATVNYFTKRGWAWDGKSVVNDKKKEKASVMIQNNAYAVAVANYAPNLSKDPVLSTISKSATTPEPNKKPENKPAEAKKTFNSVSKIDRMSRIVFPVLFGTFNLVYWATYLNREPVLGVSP
How it was run: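 Competition binding against [3H]Ro15-1788 on cloned human α1/α2/α3/α5 β3γ2S receptors stably expressed in L(tk-) cells. Six to eight test concentrations spaced in half-log steps. Ki given as mean (SEM), n = 3-5, reported to two significant figures.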

`COc1ccc(-c2cc(-c3nc(C)cs3)c(=O)n(C)c2-c2ccncc2)cc1` gave a pKi [1] of 7.77, a percent modulation of GABA EC20 response [2] of 43% and a percent modulation of GABA EC20 response [3] of 7%. For the same compound, the percent modulation of GABA EC20 response [4] was 80% and the pKi [5] was 8.07.
`COc1ccc(-c2cc(-c3nc(C)cs3)c(=O)n(C)c2-c2ccnnc2)cc1` gave a pKi [1] of 7.77, a percent modulation of GABA EC20 response [2] of 34% and a percent modulation of GABA EC20 response [3] of 7%. It also gave a percent modulation of GABA EC20 response [4] of 33% and a pKi [5] of 8.18.
